The text below walks through data of ChEMBL document CHEMBL4732196, “Structural optimization towards promising β-methyl-4-acrylamido quinoline derivatives as PI3K/mTOR dual inhibitors for anti-cancer therapy: The in vitro and in vivo biological evaluation” (Eur J Med Chem, 2021).

Structures are written as SMILES. Calls of active or inactive are those of the source. The rule behind the calls is not given here.

By GI50 is commonly meant the concentration giving 50% growth inhibition. A higher GI50 goes with less potent growth inhibition. In general, IC50 refers to the concentration at which inhibition is half-maximal. In general, MRT inf refers to the average time that molecules of a dose stay in the body. As a reminder, the MRT last is a mean duration of stay, worked out from the concentration-time curve.

One series relates to U-87 MG. Put plainly: Growth inhibition of human U87MG cells after 72 hrs by sulforhodamine B assay. In kind it is functional, U-87MG ATCC.
The target in series [1] is T1, Serine/threonine-protein kinase mTOR (Homo sapiens, UniProt P42345). The series can be described thus: Inhibition of recombinant human N-terminal FLAG-tagged mTOR (1362 to end amino acids) using ULight-4E-BP1 as substrate incubated for 1 hr by LANCE Ultra assay. On the technique in general: TR-FRET usually uses a lanthanide donor and a delayed reading to cut background.

The target in series [2] is Phosphatidylinositol 4,5-bisphosphate 3-kinase catalytic subunit alpha isoform (Homo sapiens, UniProt P42336). The series can be described thus: Inhibition of recombinant human PI3Kalpha using PIP2 as substrate incubated for 1 hr by kinase-glo luminescent assay.
In another series the test system is PC-3. Put plainly: Growth inhibition of human PC3 cells after 72 hrs by sulforhodamine B assay. It is filed as functional.
Series [3] has as its system U87. Put plainly: Inhibition of PI3K in human U87MG cells assessed as suppression of phosphorylation of AKT at Ser473 residue at 25 nM after 3 hrs by Western blot analysis. In kind it is cell-based. The procedure, abridged: (§1)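 U87MG cells seeded at 1×10^6 per well, incubated overnight at 37 °C, 5% CO₂, then treated at various concentrations for 3 h at 37 °C. Western blot for phospho-Akt (Ser473, Thr308), phospho-S6 (Ser235/236) and phospho-4E-BP1 (Thr37/46), with GAPDH as internal control. Bands quantified as mean ± SD, n = 3 biological replicates, versus untreated cells.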
In general terms: In western blotting, separated proteins are transferred to a membrane and probed.

Series [4] has as its target T1, Serine/threonine-protein kinase mTOR. The series can be described thus: Inhibition of mTOR in human U87MG cells assessed as suppression of phosphorylation of S6 ribosomal at Ser235/236 residues at 25 nM after 3 hrs by Western blot analysis. It is filed as cell-based. To be noted: U87. The procedure, abridged: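 U87MG cells were seeded at 1×10^6 per well and held overnight at 37 °C, 5% CO2. They were then exposed to a range of inhibitor concentrations for 3 h at 37 °C. Phospho-Akt (Ser473, Thr308), phospho-S6 (Ser235/236) and phospho-4E-BP1 (Thr37/46) were measured by Western blot with GAPDH as loading control. Bands were quantified as mean ± SD of 3 biological replicates against untreated cells.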

For series [5] the target is unchanged. The series can be described thus: Inhibition of mTOR in human U87MG cells assessed as suppression of phosphorylation of S6 ribosomal at 25 nM after 3 hrs by Western blot analysis. As to conditions: U87.
The test system of series [6] is U87. Put plainly: Inhibition of PI3K in human U87MG cells assessed as suppression of phosphorylation of AKT at Thr308 residue at 25 nM after 3 hrs by Western blot analysis. In kind it is cell-based. The procedure, abridged: as §1
Series [7] in a line: MRT(0 to infinity) in Sprague-Dawley rat at 5 mg/kg, po. It is filed as ADME, organism-based. To be noted: in vivo. The procedure, abridged:
(§2)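 Male Sprague-Dawley rats (n = 3) received a single 5 mg/kg oral gavage dose formulated as a suspension in 0.5% methylcellulose. Plasma concentration-time curves were recorded and mean PK parameters derived.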

Series [8] is described as follows: MRT(0 to t) in Sprague-Dawley rat at 5 mg/kg, po. It is filed as ADME, organism-based. As to conditions: in vivo. The method in brief: as §2

Sequence of Phosphatidylinositol 4,5-bisphosphate 3-kinase catalytic subunit alpha isoform (P42336 whole entry, canonical isoform): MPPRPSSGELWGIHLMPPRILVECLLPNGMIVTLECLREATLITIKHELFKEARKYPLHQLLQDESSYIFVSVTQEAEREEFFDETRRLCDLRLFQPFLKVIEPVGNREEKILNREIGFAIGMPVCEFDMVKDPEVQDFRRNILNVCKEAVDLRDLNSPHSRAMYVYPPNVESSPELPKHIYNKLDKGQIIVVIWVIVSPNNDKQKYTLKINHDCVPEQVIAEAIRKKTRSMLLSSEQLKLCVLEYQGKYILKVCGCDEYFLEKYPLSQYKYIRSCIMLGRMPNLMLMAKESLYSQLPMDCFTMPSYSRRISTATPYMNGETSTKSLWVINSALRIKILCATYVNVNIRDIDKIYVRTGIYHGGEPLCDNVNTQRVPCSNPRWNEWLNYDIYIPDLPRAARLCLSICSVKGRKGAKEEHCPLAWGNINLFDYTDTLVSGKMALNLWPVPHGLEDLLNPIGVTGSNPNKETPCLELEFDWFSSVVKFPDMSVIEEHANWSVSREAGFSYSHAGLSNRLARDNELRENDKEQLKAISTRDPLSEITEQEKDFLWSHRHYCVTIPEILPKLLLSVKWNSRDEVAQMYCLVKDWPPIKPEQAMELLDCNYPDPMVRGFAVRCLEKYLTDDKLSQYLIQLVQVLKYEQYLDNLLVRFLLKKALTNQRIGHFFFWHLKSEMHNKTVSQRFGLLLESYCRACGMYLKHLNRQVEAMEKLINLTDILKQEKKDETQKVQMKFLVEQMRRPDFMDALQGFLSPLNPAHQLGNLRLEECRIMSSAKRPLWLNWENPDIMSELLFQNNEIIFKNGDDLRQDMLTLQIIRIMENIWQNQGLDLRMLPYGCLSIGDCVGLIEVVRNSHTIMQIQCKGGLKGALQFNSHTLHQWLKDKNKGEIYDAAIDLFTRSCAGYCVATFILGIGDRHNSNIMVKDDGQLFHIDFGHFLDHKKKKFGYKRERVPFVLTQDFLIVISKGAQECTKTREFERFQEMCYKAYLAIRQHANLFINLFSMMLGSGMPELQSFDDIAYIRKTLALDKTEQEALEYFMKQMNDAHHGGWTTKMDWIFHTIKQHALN

As for `COc1ncc(-c2ccc3nccc(/C(C)=C/C(=O)N4CCC(O)CC4)c3c2)cc1NS(=O)(=O)c1ccc(F)cc1F`, the GI50 stood at 600 nM in the series on U-87 MG and 1080 nM in the series with PC-3. Besides, the concentration for half-maximal inhibition (IC50) in series [1] worked out at 6.1 nM; in series [2], 1.4 nM.
For `COc1ncc(-c2ccc3nccc(/C(C)=C/C(=O)N(C)CCO)c3c2)cc1NS(=O)(=O)c1ccc(F)cc1F`, in that order: 380 nM, 290 nM, 1.7 nM and 1.5 nM.
Consider `COc1ncc(-c2ccc3nccc(/C(C)=C/C(=O)N4CCCC4)c3c2)cc1NS(=O)(=O)c1ccc(F)cc1F`, for which the values for the 50% growth inhibitory concentration (GI50) in the series with U-87 MG and in the series with PC-3 were 390 nM and 1160 nM, respectively. The concentration for half-maximal inhibition (IC50) in series [1] worked out at 2.1 nM; in [2], 1.2 nM.
For `COc1ncc(-c2ccc3nccc(/C(C)=C\C(=O)N4CCOCC4)c3c2)cc1NS(=O)(=O)c1ccc(F)cc1F`, in that order: more than 10000 nM, 8020 nM, 141 nM and 23 nM.
The matching figures for `COc1ncc(-c2ccc3nccc(/C(C)=C/C(=O)N4CCOCC4)c3c2)cc1NS(=O)(=O)c1ccc(F)cc1F`: 610 nM, 1670 nM, 3.3 nM and 1.1 nM.
As to `COc1ncc(-c2ccc3nccc(-c4ccnnc4)c3c2)cc1NS(=O)(=O)c1ccc(F)cc1F` [OMIPALISIB], the values for the GI50 with U-87 MG and in the series on PC-3 were 220 nM and 250 nM, respectively. Also, the inhibition entry (in the series on U87 [3]; in series [4]; in series [5]; in the series on U87 [6]) was “Active” throughout.
Consider `COc1ncc(-c2ccc3nccc(/C=C/C(=O)N4CCN(C)CC4)c3c2)cc1NS(=O)(=O)c1ccc(F)cc1F`, for which the figures for the GI50 in the series with U-87 MG and in the series on PC-3 were 220 nM and 450 nM, respectively. Further, the values for the IC50 in series [1] and in series [2] were 3.2 nM and 1.04 nM, respectively. Moreover, in [7], the MRT inf was 2.59 h. Further, in series [8], the MRT last is 1.89 h.
